# Laboratory results reported in ChEMBL document CHEMBL2346497, “Synthesis of novel cognition enhancers with pyrazolo[5,1-c][1,2,4]benzotriazine core acting at γ-aminobutyric acid type A (GABA(A)) receptor” (Bioorg Med Chem, 2013).
# Calls of active or inactive are those of the source. No cut-off for these calls is given here.
# Key:
# Rattus norvegicus [1] = assay: Procognitive effect in Harlan Wistar rat assessed as exploring time of familiar rat during social investigatory behaviour at 1 mg/kg, po administered 30 mins prior to testing measured for 5 mins by social learning test (reference value: 27.6 secs); type: functional
# [2] = Displacement of [3H]Ro15-1788 from GABA-A receptor benzodiazepine binding site in bovine cerebral cortex membranes after 1 hr; type: cell membranes, Bos taurus, Membrane
# Rattus norvegicus [3] = assay: Procognitive effect in Harlan Wistar rat assessed as exploring time of familiar rat during social investigatory behaviour at 0.3 mg/kg, po administered 30 mins prior to testing measured for 5 mins by social learning test (reference value: 27.6 secs); type: functional
# Mus musculus [4] = assay: Antiamnesic activity in CD1 albino mouse assessed as reversal of scopolamine-induced amnesia at 0.1 mg/kg, po administered 30 mins prior to scopolamine challenge measured after 24 hrs by passive avoidance test; type: functional, organism-based; set-up: dose 0.1 mg/kg
# How it was run: (§1)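 Step-through passive avoidance in male CD-1 mice (22–24 g). Test drugs were given po, suspended in 1% carboxymethylcellulose at 10 ml/kg, 30 min before the training session. For the antiamnesic arm, scopolamine 1.5 mg/kg was injected immediately after punishment. Retention latency was compared with CMC-treated controls, n = 10–12 mice per group.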
# Rattus norvegicus [5] = assay: Procognitive effect in Harlan Wistar rat assessed as decrease in exploring time of unfamiliar rat during social investigatory behaviour at 0.3 to 10 mg/kg, po administered 30 mins prior to testing measured for 5 mins by social learning test relative to control; type: functional, organism-based
# Mus musculus [6] = assay: Anxiolytic activity in CD1 albino mouse assessed as increase in time spent in illuminated side at 1 mg/kg, po administered 30 mins prior to testing measured for 5 mins by light-dark box test; type: functional, organism-based; set-up: dose 1 mg/kg
# How it was run: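 Light/dark box: two equal acrylic compartments, one lit by a 60 W lamp, joined by a floor-level opening. Male CD-1 mice were dosed po in 1% CMC 30 min before the test, then placed in the centre of the lit side facing away from the dark side. Over 5 min, transfers and time in the light side were recorded, n = 8 mice per group.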
# Mus musculus [7] = assay: Cognitive enhancing effect in CD1 albino mouse assessed as increase in retention latency at 0.1 to 10 mg/kg, po administered 30 mins prior to testing measured after 24 hrs by passive avoidance test relative to control; type: functional, organism-based; how it was run: as §1
# Mus musculus [8] = assay: Neurotoxicity in CD1 albino mouse assessed as decrease in number of falls from rotating rod at 10 mg/kg, po by rota-rod test relative to control; type: toxicity, organism-based; set-up: dose 10 mg/kg, route oral; conditions: in vivo, TDE = time-dependent effect
# How it was run: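 Motor coordination was tested on a rota-rod turning at 24 rpm in male CD-1 mice dosed po in 1% CMC. Falls within 30 s were counted at a pretest and at 15, 30, 45 and 60 min after dosing. Each value is the mean of five mice, compared with CMC-treated controls.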
# [9] = target: T1, GABA-A receptor; alpha-1/beta-2/gamma-2 (Homo sapiens, UniProt P14867+P18507+P47870); assay: Displacement of [3H]Ro15-1788 from recombinant GABA-A alpha1beta2gamma2 receptor benzodiazepine binding site (unknown origin) after 1 hr; type: protein-complex assay
# T1 sequence (P14867 whole entry): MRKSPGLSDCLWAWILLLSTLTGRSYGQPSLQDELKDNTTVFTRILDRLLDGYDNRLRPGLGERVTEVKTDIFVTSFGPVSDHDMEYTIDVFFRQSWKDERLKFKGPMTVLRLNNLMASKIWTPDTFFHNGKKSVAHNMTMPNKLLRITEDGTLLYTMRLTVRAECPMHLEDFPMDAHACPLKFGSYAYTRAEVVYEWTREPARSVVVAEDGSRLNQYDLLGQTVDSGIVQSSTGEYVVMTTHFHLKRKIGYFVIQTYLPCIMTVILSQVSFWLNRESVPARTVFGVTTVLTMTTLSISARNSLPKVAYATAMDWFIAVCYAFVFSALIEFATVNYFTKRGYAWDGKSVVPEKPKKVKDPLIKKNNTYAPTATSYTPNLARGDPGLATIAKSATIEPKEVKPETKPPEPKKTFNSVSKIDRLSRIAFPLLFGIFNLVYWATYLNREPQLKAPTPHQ
# T1 sequence (P47870 whole entry): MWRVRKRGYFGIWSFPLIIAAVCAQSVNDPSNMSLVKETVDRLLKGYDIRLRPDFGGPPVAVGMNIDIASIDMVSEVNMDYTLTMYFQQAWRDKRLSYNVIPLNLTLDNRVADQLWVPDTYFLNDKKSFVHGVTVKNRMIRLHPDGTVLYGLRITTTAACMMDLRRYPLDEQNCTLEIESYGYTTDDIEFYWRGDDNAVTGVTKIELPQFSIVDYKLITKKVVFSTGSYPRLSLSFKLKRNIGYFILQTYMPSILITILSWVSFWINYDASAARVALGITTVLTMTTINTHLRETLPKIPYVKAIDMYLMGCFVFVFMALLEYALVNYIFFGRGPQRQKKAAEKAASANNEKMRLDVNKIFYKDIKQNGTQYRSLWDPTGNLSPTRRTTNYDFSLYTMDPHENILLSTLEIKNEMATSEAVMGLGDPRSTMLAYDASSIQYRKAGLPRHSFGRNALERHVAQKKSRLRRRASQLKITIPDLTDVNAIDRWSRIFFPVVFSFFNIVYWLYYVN
# T1 sequence (P18507 whole entry): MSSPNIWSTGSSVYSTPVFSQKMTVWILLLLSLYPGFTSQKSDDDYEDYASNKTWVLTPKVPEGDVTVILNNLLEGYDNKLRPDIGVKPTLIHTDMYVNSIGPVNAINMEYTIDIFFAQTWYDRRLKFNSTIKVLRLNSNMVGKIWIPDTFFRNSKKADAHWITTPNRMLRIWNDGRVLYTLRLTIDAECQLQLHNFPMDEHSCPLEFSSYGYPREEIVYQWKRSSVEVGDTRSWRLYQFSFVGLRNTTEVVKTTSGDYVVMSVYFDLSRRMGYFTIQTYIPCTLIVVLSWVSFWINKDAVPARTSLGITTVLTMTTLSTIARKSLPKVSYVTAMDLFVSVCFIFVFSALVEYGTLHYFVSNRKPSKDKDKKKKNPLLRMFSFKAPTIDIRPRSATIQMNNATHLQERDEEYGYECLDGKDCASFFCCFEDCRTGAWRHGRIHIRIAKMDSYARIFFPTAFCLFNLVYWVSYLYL
# How it was run: (§2)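 Membranes came from clonal mammalian cell lines expressing α1β2γ2, α2β2γ2 or α5β3γ2 receptors, grown in MEM/EBSS with 10% FCS at 37 °C. Membranes were resuspended in 10 mM potassium phosphate, pH 7.4, with 100 mM KCl. Assays used 1–2 nM [3H]Ro15-1788 and test compound from 10^-9 to 10^-5 M, at least six concentrations. Diazepam at 10^-5 M defined nonspecific binding. Incubation ran 1 h at 4 °C. Single-point % inhibition was measured at 10 µM, and Ki by curve fitting; n = 5, in duplicate.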
# Rattus norvegicus [10] = assay: Procognitive effect in Harlan Wistar rat assessed as exploring time of familiar rat during social investigatory behaviour at 10 mg/kg, po administered 30 mins prior to testing measured for 5 mins by social learning test (reference value: 27.6 secs); type: functional
# Mus musculus [11] = assay: Anticonvulsant activity in CD1 albino mouse assessed as protection against pentylenetetrazole-induced convulsions at 1 mg/kg, po administered 30 mins prior to pentylenetetrazole challenge measured over 30 mins (reference value: 7.1%); type: functional
# [12] = target: GABA A receptor alpha-2/beta-2/gamma-2 (Homo sapiens) (UniProt P47870+P18507+P47869); assay: Displacement of [3H]Ro15-1788 from recombinant GABA-A alpha2beta2gamma2 receptor benzodiazepine binding site (unknown origin) at 10 uM after 1 hr relative to control; type: protein-complex assay; how it was run: as §2
# [13] = target: T2, Gamma-aminobutyric acid receptor subunit alpha-5 (Homo sapiens, UniProt P18507+P31644+P47870); assay: Displacement of [3H]Ro15-1788 from recombinant GABA-A alpha5beta2gamma2 receptor benzodiazepine binding site (unknown origin) after 1 hr
# T2 sequence (P31644 whole entry): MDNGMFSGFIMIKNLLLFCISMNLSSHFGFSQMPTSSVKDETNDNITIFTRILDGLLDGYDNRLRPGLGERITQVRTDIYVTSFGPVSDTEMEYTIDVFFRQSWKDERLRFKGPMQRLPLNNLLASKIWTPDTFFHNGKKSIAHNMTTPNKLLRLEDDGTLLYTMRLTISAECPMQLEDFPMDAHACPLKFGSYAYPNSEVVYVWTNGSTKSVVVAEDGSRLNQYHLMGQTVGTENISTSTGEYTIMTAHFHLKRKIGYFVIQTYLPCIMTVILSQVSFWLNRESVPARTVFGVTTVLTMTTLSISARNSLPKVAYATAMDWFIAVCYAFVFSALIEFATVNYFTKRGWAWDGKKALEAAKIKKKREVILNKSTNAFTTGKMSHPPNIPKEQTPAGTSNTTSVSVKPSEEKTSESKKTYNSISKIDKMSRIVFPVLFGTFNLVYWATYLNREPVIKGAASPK
structure (smiles),measurement,setting,value
[O-][n+]1nc2c(I)cnn2c2cc(NCc3cccnc3)ccc21,Time,Rattus norvegicus [1],43.7 s
same,Ki,[2],0.33 nM
same,Time,Rattus norvegicus [3],29.4 s
same,Activity,Mus musculus [4],Active
same,Activity,Rattus norvegicus [5],inactive
same,Activity,Mus musculus [6],inactive
same,Activity,Mus musculus [7],Active
same,Activity,Mus musculus [8],tde
same,Ki,[9],0.45 nM
same,Time,Rattus norvegicus [10],42.5 s
same,Activity,Mus musculus [11],0%
same,inhibition,[12],37%
same,Ki,[13],24.9 nM
